14 molecules from article PMC9933479 (ACS Omega, 2023) can be followed below.

Common to all, as to assay: MTT assay, cytotoxicity/growth inhibition
(Tetrazolium dyes change colour on reduction, which living cells bring about.)

The test system of assay [1] is PC-3 (prostate carcinoma). It is filed as cell-based. The following applies: Homo sapiens; for inhibition at 20 µM: 48 h, read-out: Cytotoxic Activity (% Growth Inhibition). In short, it runs like this: (§1)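 Cells were grown in RPMI (A549, HCT-116, PC-3) or DMEM (MCF-7) with 10% FBS at 37 °C and 5% CO2. Seeding per well was […] and PC-3 8 × 10^4 cells. […] MTT 250 μg/mL, 4 h; DMSO; A570; triplicate; mean ± SE.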

The test system of assay [2] is A549 (lung carcinoma). It is filed as cell-based, human. The note with it: for IC50 / inhibition at 20 µM: Homo sapiens; for IC50: A549; for inhibition at 20 µM: A549, 48 h, read-out: Cytotoxic Activity (% Growth Inhibition), A549, 20 μM concentration, MTT, 48 h. Put shortly: as §1
Assay [3] deals with HCT-116 (colon carcinoma). In kind it is cell-based. The following applies: Homo sapiens; for IC50: HCT-116; for inhibition at 20 µM: HCT-116, 48 h, read-out: Cytotoxic Activity (% Growth Inhibition). In short, it runs like this: as §1
Assay [4] has as its system MCF-7 (breast carcinoma). In kind it is cell-based. The following applies: Homo sapiens; for IC50: MCF7; for inhibition at 20 µM: MCF7, 48 h, read-out: Cytotoxic Activity (% Growth Inhibition). In short, it runs like this:
as §1

`COc1ccc(CC(=O)OCC2=CCC3[C@]4(C)COC(c5ccccc5)O[C@@H]4CC[C@@]3(C)[C@@H]2/C=C/C2=CCOC2=O)cc1` (stereo partly drawn) [Compound 8s, ((4aR,6aR,7S,10bR)-6a,10b-Dimethyl-7-((E)-2-(2-oxo-2,5-dihydrofuran-3-yl)vinyl)-3-phenyl-4a,5,6,6a,7,10,10a,10b-octahydro-1H-naphtho[2,1-d][1,3]dioxin-8-yl)methyl 2-(4-Methoxyphenyl)acetate]: the IC50 in assay [1] was 5.9 µM; in assay [2], 6.6 µM; in assay [3], above 20 µM; in assay [4] it was 16.9 µM. Also, the inhibition at 20 µM in assay [1] turned out to be 75 ± 0.93%; in assay [2], 78 ± 0.97%; in assay [3] it was 22.1 ± 0.44%; in assay [4], 54 ± 0.53%.
`Cc1ccc(CC(=O)OCC2=CCC3[C@]4(C)COC(c5ccccc5)O[C@@H]4CC[C@@]3(C)[C@@H]2/C=C/C2=CCOC2=O)cc1` (stereo partly drawn) [Compound 8t, ((4aR,6aR,7S,10bR)-6a,10b-Dimethyl-7-((E)-2-(2-oxo-2,5-dihydrofuran-3-yl)vinyl)-3-phenyl-4a,5,6,6a,7,10,10a,10b-octahydro-1H-naphtho[2,1-d][1,3]dioxin-8-yl)methyl 2-(p-Tolyl)acetate]: the inhibition at 20 µM worked out at 69.5 ± 0.74% in assay [1], 48.9 ± 0.73% in assay [2], 45.9 ± 0.86% in assay [3] and 27 ± 0.29% in assay [4].
On to `COc1cc(CC(=O)OCC2=CCC3[C@]4(C)COC(c5ccccc5)O[C@@H]4CC[C@@]3(C)[C@@H]2/C=C/C2=CCOC2=O)cc(OC)c1OC` (stereo partly drawn) [Compound 8u, ((4aR,6aR,7S,10bR)-6a,10b-Dimethyl-7-((E)-2-(2-oxo-2,5-dihydrofuran-3-yl)vinyl)-3-phenyl-4a,5,6,6a,7,10,10a,10b-octahydro-1H-naphtho[2,1-d][1,3]dioxin-8-yl)methyl 2-(3,4,5-Trimethoxyphenyl)acetate], for which the IC50 in assay [1] was 9 µM; in assay [2], 5.4 µM; in assay [3] it was above 20 µM; in assay [4], above 20 µM. Besides, the inhibition at 20 µM in assay [1] worked out at 70.9 ± 0.41%; in assay [2], 72 ± 0.54%; in assay [3], 10.9 ± 0.99%; in assay [4] it was 43 ± 0.28%. The “potency relative to andrographolide (times / fold more potent)” value in assay [2] (A549, ratio of IC50 values) was “about 4”.
For `C[C@@]12COC(c3ccccc3)O[C@@H]1CC[C@]1(C)C2CC=C(COC(=O)Cc2ccc(Cl)c(Cl)c2)[C@H]1/C=C/C1=CCOC1=O` (stereo partly drawn) [Compound 8v, ((4aR,6aR,7S,10bR)-6a,10b-Dimethyl-7-((E)-2-(2-oxo-2,5-dihydrofuran-3-yl)vinyl)-3-phenyl-4a,5,6,6a,7,10,10a,10b-octahydro-1H-naphtho[2,1-d][1,3]dioxin-8-yl)methyl 2-(3,4-Dichlorophenyl)acetate], the half-maximal inhibitory concentration (IC50) in assay [1] is 8.4 µM; in assay [2] it was above 20 µM; in assay [3], above 20 µM; in assay [4], above 20 µM. For the same molecule, the inhibition at 20 µM in assay [1] is 70.3 ± 0.54%; in assay [2], 41.6 ± 0.98%; in assay [3], 12.5 ± 0.78%; in assay [4], 34 ± 0.28%.
Regarding `CCCCCCCC(=O)OCC1=CCC2[C@]3(C)COC(c4ccccc4)O[C@@H]3CC[C@@]2(C)[C@@H]1/C=C/C1=CCOC1=O` (stereo partly drawn) [Compound 8w, ((4aR,6aR,7S,10bR)-6a,10b-Dimethyl-7-((E)-2-(2-oxo-2,5-dihydrofuran-3-yl)vinyl)-3-phenyl-4a,5,6,6a,7,10,10a,10b-octahydro-1H-naphtho[2,1-d][1,3]dioxin-8-yl)methyl Octanoate], the IC50 in assay [1] was above 20 µM; in assay [2], 8.4 µM; in assay [3], above 20 µM; in assay [4], 20 µM. The inhibition at 20 µM was 49 ± 0.85% in assay [1], 70.7 ± 0.73% in assay [2], 40.5 ± 0.91% in assay [3] and 51 ± 0.96% in assay [4].
Take `CCCCCCCCCC(=O)OCC1=CCC2[C@]3(C)COC(c4ccccc4)O[C@@H]3CC[C@@]2(C)[C@@H]1/C=C/C1=CCOC1=O` (stereo partly drawn) [Compound 8x, ((4aR,6aR,7S,10bR)-6a,10b-Dimethyl-7-((E)-2-(2-oxo-2,5-dihydrofuran-3-yl)vinyl)-3-phenyl-4a,5,6,6a,7,10,10a,10b-octahydro-1H-naphtho[2,1-d][1,3]dioxin-8-yl)methyl Decanoate]: the inhibition at 20 µM is 39 ± 0.24% in assay [1], 49.7 ± 0.79% in assay [2], 50.1 ± 0.4% in assay [3] and 45 ± 0.98% in assay [4].
As to `CCCCCCCCCCCC(=O)OCC1=CCC2[C@]3(C)COC(c4ccccc4)O[C@@H]3CC[C@@]2(C)[C@@H]1/C=C/C1=CCOC1=O` (stereo partly drawn) [Compound 8y, ((4aR,6aR,7S,10bR)-6a,10b-Dimethyl-7-((E)-2-(2-oxo-2,5-dihydrofuran-3-yl)vinyl)-3-phenyl-4a,5,6,6a,7,10,10a,10b-octahydro-1H-naphtho[2,1-d][1,3]dioxin-8-yl)methyl Dodecanoate], the IC50 in assay [1] was above 20 µM; in assay [2], 11 µM; in assay [3], above 20 µM; in assay [4], 20 µM. Also, the inhibition at 20 µM in assay [1] was 32 ± 0.66%; in assay [2], 71 ± 0.77%; in assay [3], 40.1 ± 0.8%; in assay [4], 51 ± 0.35%.
Take `COc1cccc(C(=O)OCC2=CCC3[C@](C)(CO)[C@H](O)CC[C@@]3(C)[C@@H]2/C=C/C2=CCOC2=O)c1` (stereo partly drawn) [Compound 9b, ((1S,5R,6R,8aR)-6-Hydroxy-5-(hydroxymethyl)-5,8a-dimethyl-1-((E)-2-(2-oxo-2,5-dihydrofuran-3-yl)vinyl)-1,4,4a,5,6,7,8,8a-octahydronaphthalen-2-yl)methyl 3-Methoxybenzoate]: the inhibition at 20 µM in assay [1] amounted to 7 ± 0.58%; in assay [2], 39.85 ± 0.26%; in assay [3], 0%; in assay [4] it was 14.6 ± 0.09%.
With `C[C@]1(CO)C2CC=C(COC(=O)c3cccc(F)c3)[C@@H](/C=C/C3=CCOC3=O)[C@]2(C)CC[C@H]1O` (stereo partly drawn) [Compound 9c, ((1S,5R,6R,8aR)-6-Hydroxy-5-(hydroxymethyl)-5,8a-dimethyl-1-((E)-2-(2-oxo-2,5-dihydrofuran-3-yl)vinyl)-1,4,4a,5,6,7,8,8a-octahydronaphthalen-2-yl)methyl 3-Fluorobenzoate], the inhibition at 20 µM in assay [1] was determined as 0%; in assay [2] it was 42.92 ± 0.27%; in assay [3], 14.8 ± 0.17%; in assay [4], 1.54 ± 0.03%.
For `C[C@]1(CO)C2CC=C(COC(=O)c3cccc(Cl)c3)[C@@H](/C=C/C3=CCOC3=O)[C@]2(C)CC[C@H]1O` (stereo partly drawn) [Compound 9d, ((1S,5R,6R,8aR)-6-Hydroxy-5-(hydroxymethyl)-5,8a-dimethyl-1-((E)-2-(2-oxo-2,5-dihydrofuran-3-yl)vinyl)-1,4,4a,5,6,7,8,8a-octahydronaphthalen-2-yl)methyl 3-Chlorobenzoate], the inhibition at 20 µM in assay [1] was 0%; in assay [2], 49.19 ± 0.2%; in assay [3] it was 30.21 ± 0.15%; in assay [4] it was 10.02 ± 0.02%.
The like results for `C[C@]1(CO)C2CC=C(COC(=O)c3cccc(Br)c3)[C@@H](/C=C/C3=CCOC3=O)[C@]2(C)CC[C@H]1O` (stereo partly drawn) [Compound 9e, ((1S,5R,6R,8aR)-6-Hydroxy-5-(hydroxymethyl)-5,8a-dimethyl-1-((E)-2-(2-oxo-2,5-dihydrofuran-3-yl)vinyl)-1,4,4a,5,6,7,8,8a-octahydronaphthalen-2-yl)methyl 3-Bromobenzoate] were, in that order, 0%, 50.55 ± 0.17%, 14.1 ± 0.24% and 1.93 ± 0.1%.
Turning to `C[C@]1(CO)C2CC=C(COC(=O)c3cccc(I)c3)[C@@H](/C=C/C3=CCOC3=O)[C@]2(C)CC[C@H]1O` (stereo partly drawn) [Compound 9f, ((1S,5R,6R,8aR)-6-Hydroxy-5-(hydroxymethyl)-5,8a-dimethyl-1-((E)-2-(2-oxo-2,5-dihydrofuran-3-yl)vinyl)-1,4,4a,5,6,7,8,8a-octahydronaphthalen-2-yl)methyl 3-Iodobenzoate], the inhibition at 20 µM in assay [1] turned out to be 49 ± 1%; in assay [2], 58 ± 0.15%; in assay [3], 0%; in assay [4] it was 21.75 ± 0.06%.
In the same order, the values of `C[C@]1(CO)C2CC=C(COC(=O)c3ccoc3)[C@@H](/C=C/C3=CCOC3=O)[C@]2(C)CC[C@H]1O` (stereo partly drawn) [Compound 9g, ((1S,5R,6R,8aR)-6-Hydroxy-5-(hydroxymethyl)-5,8a-dimethyl-1-((E)-2-(2-oxo-2,5-dihydrofuran-3-yl)vinyl)-1,4,4a,5,6,7,8,8a-octahydronaphthalen-2-yl)methyl Furan-3-carboxylate] are 11 ± 0.22%, 63.58 ± 0.08%, 11.28 ± 0.1% and 0%.
Take `C[C@]1(CO)C2CC=C(COC(=O)c3cccc(C(F)(F)F)c3)[C@@H](/C=C/C3=CCOC3=O)[C@]2(C)CC[C@H]1O` (stereo partly drawn) [Compound 9h, ((1S,5R,6R,8aR)-6-Hydroxy-5-(hydroxymethyl)-5,8a-dimethyl-1-((E)-2-(2-oxo-2,5-dihydrofuran-3-yl)vinyl)-1,4,4a,5,6,7,8,8a-octahydronaphthalen-2-yl)methyl 3-(Trifluoromethyl)benzoate]: the inhibition at 20 µM was 29 ± 1.4% in assay [1], 28.81 ± 0.03% in assay [2], 3.31 ± 0.13% in assay [3] and 30.4 ± 0.36% in assay [4].

Usually IC50 stands for the concentration needed to halve the response being measured.
